According to article PMC12166256 (Clinical Pharmacology and Therapeutics, 2025):

Experiment: SAD study: safety and tolerability
Format: in vivo, human
Settings: for Abdominal pain TEAE, events / Abdominal pain TEAE, participants / Any event TEAE, events / Any event TEAE, participants / Diarrhea TEAE, events / Diarrhea TEAE, participants / Dysgeusia TEAE, events / Dysgeusia TEAE, participants / Gastrointestinal disorders TEAE, events / Gastrointestinal disorders TEAE, participants / Headache TEAE, events / Headache TEAE, participants / Hypoaesthesia oral TEAE, events / Hypoaesthesia oral TEAE, participants / Infections and infestations TEAE, events / Infections and infestations TEAE, participants / Insomnia TEAE, events / Insomnia TEAE, participants / Nasopharyngitis TEAE, events / Nasopharyngitis TEAE, participants / Nervous system disorders TEAE, events / Nervous system disorders TEAE, participants / Psychiatric disorders TEAE, events / Psychiatric disorders TEAE, participants / Rash TEAE, events / Rash TEAE, participants / Skin and subcutaneous tissue disorders TEAE, events / Skin and subcutaneous tissue disorders TEAE, participants / Tooth infection TEAE, events / Tooth infection TEAE, participants: N = 6
Summary of the method: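 Healthy males aged 18–55 with BMI 18–30 kg/m² were followed through dosing and a 6–8-day follow-up. Checks: physical examination, clinical laboratory tests, vital signs and 12-lead ECG, with adverse events coded in MedDRA. Events of special interest: ALT ≥2×ULN, QTcF ≥500 ms, Grade ≥2 photosensitivity, symptomatic overdose. Treatment-emergent events were summarised descriptively by organ class, preferred term and dose level for all exposed participants.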

CN1C(=O)c2cccc(OC(F)F)c2[C@H]2C[C@@H]1c1nc3ccc(-c4cnc(C5(N)CCC5)nc4)cc3n12 [Balinatunfib]
Grade ≥ 3 TEAE, treatment-emergent SAEs, TEAEs leading to discontinuation, AESIs (SAD): No participants | Abdominal pain TEAE, events (SAD 5 mg): 0 | Abdominal pain TEAE, participants (SAD 5 mg): 0 n (%) | Any event TEAE, events (SAD 5 mg): 0 | Any event TEAE, participants (SAD 5 mg): 0 n (%) | Diarrhea TEAE, events (SAD 5 mg): 0 | Diarrhea TEAE, participants (SAD 5 mg): 0 n (%) | Dysgeusia TEAE, events (SAD 5 mg): 0 | Dysgeusia TEAE, participants (SAD 5 mg): 0 n (%) | Gastrointestinal disorders TEAE, events (SAD 5 mg): 0 | Gastrointestinal disorders TEAE, participants (SAD 5 mg): 0 n (%) | Headache TEAE, events (SAD 5 mg): 0 | Headache TEAE, participants (SAD 5 mg): 0 n (%) | Hypoaesthesia oral TEAE, events (SAD 5 mg): 0 | Hypoaesthesia oral TEAE, participants (SAD 5 mg): 0 n (%) | Infections and infestations TEAE, events (SAD 5 mg): 0 | Infections and infestations TEAE, participants (SAD 5 mg): 0 n (%) | Insomnia TEAE, events (SAD 5 mg): 0 | Insomnia TEAE, participants (SAD 5 mg): 0 n (%) | Nasopharyngitis TEAE, events (SAD 5 mg): 0 | Nasopharyngitis TEAE, participants (SAD 5 mg): 0 n (%) | Nervous system disorders TEAE, events (SAD 5 mg): 0 | Nervous system disorders TEAE, participants (SAD 5 mg): 0 n (%) | Psychiatric disorders TEAE, events (SAD 5 mg): 0 | Psychiatric disorders TEAE, participants (SAD 5 mg): 0 n (%) | Rash TEAE, events (SAD 5 mg): 0 | Rash TEAE, participants (SAD 5 mg): 0 n (%) | Skin and subcutaneous tissue disorders TEAE, events (SAD 5 mg): 0 | Skin and subcutaneous tissue disorders TEAE, participants (SAD 5 mg): 0 n (%) | Tooth infection TEAE, events (SAD 5 mg): 0 | Tooth infection TEAE, participants (SAD 5 mg): 0 n (%) | Abdominal pain TEAE, events (SAD 20 mg): 0 | Abdominal pain TEAE, participants (SAD 20 mg): 0 n (%) | Any event TEAE, events (SAD 20 mg): 0 | Any event TEAE, participants (SAD 20 mg): 0 n (%) | Diarrhea TEAE, events (SAD 20 mg): 0 | Diarrhea TEAE, participants (SAD 20 mg): 0 n (%) | Dysgeusia TEAE, events (SAD 20 mg): 0 | Dysgeusia TEAE, participants (SAD 20 mg): 0 n (%) | Gastrointestinal disorders TEAE, events (SAD 20 mg): 0 | Gastrointestinal disorders TEAE, participants (SAD 20 mg): 0 n (%) | Headache TEAE, events (SAD 20 mg): 0 | Headache TEAE, participants (SAD 20 mg): 0 n (%) | Hypoaesthesia oral TEAE, events (SAD 20 mg): 0 | Hypoaesthesia oral TEAE, participants (SAD 20 mg): 0 n (%) | Infections and infestations TEAE, events (SAD 20 mg): 0 | Infections and infestations TEAE, participants (SAD 20 mg): 0 n (%) | Insomnia TEAE, events (SAD 20 mg): 0 | Insomnia TEAE, participants (SAD 20 mg): 0 n (%) | Nasopharyngitis TEAE, events (SAD 20 mg): 0 | Nasopharyngitis TEAE, participants (SAD 20 mg): 0 n (%) | Nervous system disorders TEAE, events (SAD 20 mg): 0 | Nervous system disorders TEAE, participants (SAD 20 mg): 0 n (%) | Psychiatric disorders TEAE, events (SAD 20 mg): 0 | Psychiatric disorders TEAE, participants (SAD 20 mg): 0 n (%) | Rash TEAE, events (SAD 20 mg): 0 | Rash TEAE, participants (SAD 20 mg): 0 n (%) | Skin and subcutaneous tissue disorders TEAE, events (SAD 20 mg): 0 | Skin and subcutaneous tissue disorders TEAE, participants (SAD 20 mg): 0 n (%) | Tooth infection TEAE, events (SAD 20 mg): 0 | Tooth infection TEAE, participants (SAD 20 mg): 0 n (%) | Abdominal pain TEAE, events (SAD 60 mg): 0 | Abdominal pain TEAE, participants (SAD 60 mg): 0 n (%) | Any event TEAE, events (SAD 60 mg): 1 | Any event TEAE, participants (SAD 60 mg): 1 (16.7) n (%) | Diarrhea TEAE, events (SAD 60 mg): 0 | Diarrhea TEAE, participants (SAD 60 mg): 0 n (%) | Dysgeusia TEAE, events (SAD 60 mg): 0 | Dysgeusia TEAE, participants (SAD 60 mg): 0 n (%) | Gastrointestinal disorders TEAE, events (SAD 60 mg): 0 | Gastrointestinal disorders TEAE, participants (SAD 60 mg): 0 n (%) | Headache TEAE, events (SAD 60 mg): 0 | Headache TEAE, participants (SAD 60 mg): 0 n (%) | Hypoaesthesia oral TEAE, events (SAD 60 mg): 0 | Hypoaesthesia oral TEAE, participants (SAD 60 mg): 0 n (%) | Infections and infestations TEAE, events (SAD 60 mg): 1 | Infections and infestations TEAE, participants (SAD 60 mg): 1 (16.7) n (%) | Insomnia TEAE, events (SAD 60 mg): 0 | Insomnia TEAE, participants (SAD 60 mg): 0 n (%) | Nasopharyngitis TEAE, events (SAD 60 mg): 0 | Nasopharyngitis TEAE, participants (SAD 60 mg): 0 n (%) | Nervous system disorders TEAE, events (SAD 60 mg): 0 | Nervous system disorders TEAE, participants (SAD 60 mg): 0 n (%) | Psychiatric disorders TEAE, events (SAD 60 mg): 0 | Psychiatric disorders TEAE, participants (SAD 60 mg): 0 n (%) | Rash TEAE, events (SAD 60 mg): 0 | Rash TEAE, participants (SAD 60 mg): 0 n (%) | Skin and subcutaneous tissue disorders TEAE, events (SAD 60 mg): 0 | Skin and subcutaneous tissue disorders TEAE, participants (SAD 60 mg): 0 n (%) | Tooth infection TEAE, events (SAD 60 mg): 1 | Tooth infection TEAE, participants (SAD 60 mg): 1 (16.7) n (%) | Abdominal pain TEAE, events (SAD 180 mg): 0 | Abdominal pain TEAE, participants (SAD 180 mg): 0 n (%) | Any event TEAE, events (SAD 180 mg): 0 | Any event TEAE, participants (SAD 180 mg): 0 n (%) | Diarrhea TEAE, events (SAD 180 mg): 0 | Diarrhea TEAE, participants (SAD 180 mg): 0 n (%) | Dysgeusia TEAE, events (SAD 180 mg): 0 | Dysgeusia TEAE, participants (SAD 180 mg): 0 n (%) | Gastrointestinal disorders TEAE, events (SAD 180 mg): 0 | Gastrointestinal disorders TEAE, participants (SAD 180 mg): 0 n (%) | Headache TEAE, events (SAD 180 mg): 0 | Headache TEAE, participants (SAD 180 mg): 0 n (%) | Hypoaesthesia oral TEAE, events (SAD 180 mg): 0 | Hypoaesthesia oral TEAE, participants (SAD 180 mg): 0 n (%) | Infections and infestations TEAE, events (SAD 180 mg): 0 | Infections and infestations TEAE, participants (SAD 180 mg): 0 n (%) | Insomnia TEAE, events (SAD 180 mg): 0 | Insomnia TEAE, participants (SAD 180 mg): 0 n (%) | Nasopharyngitis TEAE, events (SAD 180 mg): 0 | Nasopharyngitis TEAE, participants (SAD 180 mg): 0 n (%) | Nervous system disorders TEAE, events (SAD 180 mg): 0 | Nervous system disorders TEAE, participants (SAD 180 mg): 0 n (%) | Psychiatric disorders TEAE, events (SAD 180 mg): 0 | Psychiatric disorders TEAE, participants (SAD 180 mg): 0 n (%) | Rash TEAE, events (SAD 180 mg): 0 | Rash TEAE, participants (SAD 180 mg): 0 n (%) | Skin and subcutaneous tissue disorders TEAE, events (SAD 180 mg): 0 | Skin and subcutaneous tissue disorders TEAE, participants (SAD 180 mg): 0 n (%) | Tooth infection TEAE, events (SAD 180 mg): 0 | Tooth infection TEAE, participants (SAD 180 mg): 0 n (%) | Abdominal pain TEAE, events (SAD 400 mg): 1 | Abdominal pain TEAE, participants (SAD 400 mg): 1 (16.7) n (%) | Any event TEAE, events (SAD 400 mg): 4 | Any event TEAE, participants (SAD 400 mg): 2 (33.3) n (%) | Diarrhea TEAE, events (SAD 400 mg): 0 | Diarrhea TEAE, participants (SAD 400 mg): 0 n (%) | Dysgeusia TEAE, events (SAD 400 mg): 2 | Dysgeusia TEAE, participants (SAD 400 mg): 2 (33.3) n (%) | Gastrointestinal disorders TEAE, events (SAD 400 mg): 1 | Gastrointestinal disorders TEAE, participants (SAD 400 mg): 1 (16.7) n (%) | Headache TEAE, events (SAD 400 mg): 1 | Headache TEAE, participants (SAD 400 mg): 1 (16.7) n (%) | Hypoaesthesia oral TEAE, events (SAD 400 mg): 0 | Hypoaesthesia oral TEAE, participants (SAD 400 mg): 0 n (%) | Infections and infestations TEAE, events (SAD 400 mg): 0 | Infections and infestations TEAE, participants (SAD 400 mg): 0 n (%) | Insomnia TEAE, events (SAD 400 mg): 0 | Insomnia TEAE, participants (SAD 400 mg): 0 n (%) | Nasopharyngitis TEAE, events (SAD 400 mg): 0 | Nasopharyngitis TEAE, participants (SAD 400 mg): 0 n (%) | Nervous system disorders TEAE, events (SAD 400 mg): 3 | Nervous system disorders TEAE, participants (SAD 400 mg): 2 (33.3) n (%) | Psychiatric disorders TEAE, events (SAD 400 mg): 0 | Psychiatric disorders TEAE, participants (SAD 400 mg): 0 n (%) | Rash TEAE, events (SAD 400 mg): 0 | Rash TEAE, participants (SAD 400 mg): 0 n (%) | Skin and subcutaneous tissue disorders TEAE, events (SAD 400 mg): 0 | Skin and subcutaneous tissue disorders TEAE, participants (SAD 400 mg): 0 n (%) | Tooth infection TEAE, events (SAD 400 mg): 0 | Tooth infection TEAE, participants (SAD 400 mg): 0 n (%) | Abdominal pain TEAE, events (SAD 600 mg): 0 | Abdominal pain TEAE, participants (SAD 600 mg): 0 n (%) | Any event TEAE, events (SAD 600 mg): 3 | Any event TEAE, participants (SAD 600 mg): 2 (33.3) n (%) | Diarrhea TEAE, events (SAD 600 mg): 0 | Diarrhea TEAE, participants (SAD 600 mg): 0 n (%) | Dysgeusia TEAE, events (SAD 600 mg): 0 | Dysgeusia TEAE, participants (SAD 600 mg): 0 n (%) | Gastrointestinal disorders TEAE, events (SAD 600 mg): 1 | Gastrointestinal disorders TEAE, participants (SAD 600 mg): 1 (16.7) n (%) | Headache TEAE, events (SAD 600 mg): 0 | Headache TEAE, participants (SAD 600 mg): 0 n (%) | Hypoaesthesia oral TEAE, events (SAD 600 mg): 1 | Hypoaesthesia oral TEAE, participants (SAD 600 mg): 1 (16.7) n (%) | Infections and infestations TEAE, events (SAD 600 mg): 1 | Infections and infestations TEAE, participants (SAD 600 mg): 1 (16.7) n (%) | Insomnia TEAE, events (SAD 600 mg): 1 | Insomnia TEAE, participants (SAD 600 mg): 1 (16.7) n (%) | Nasopharyngitis TEAE, events (SAD 600 mg): 1 | Nasopharyngitis TEAE, participants (SAD 600 mg): 1 (16.7) n (%) | Nervous system disorders TEAE, events (SAD 600 mg): 0 | Nervous system disorders TEAE, participants (SAD 600 mg): 0 n (%) | Psychiatric disorders TEAE, events (SAD 600 mg): 1 | Psychiatric disorders TEAE, participants (SAD 600 mg): 1 (16.7) n (%) | Rash TEAE, events (SAD 600 mg): 0 | Rash TEAE, participants (SAD 600 mg): 0 n (%) | Skin and subcutaneous tissue disorders TEAE, events (SAD 600 mg): 0 | Skin and subcutaneous tissue disorders TEAE, participants (SAD 600 mg): 0 n (%) | Tooth infection TEAE, events (SAD 600 mg): 0 | Tooth infection TEAE, participants (SAD 600 mg): 0 n (%) | participants with at least one TEAE (SAD, all balinatunfib groups (five of 36)): 13.9% | tolerability (all single oral doses (5–600 mg)): well tolerated
